# Data: ChEMBL document CHEMBL1125323, “Potent V2/V1a vasopressin antagonists with C-terminal ethylenediamine-linked retro-amino acids” (J Med Chem, 1992)
# Numbered stars: 1 amine (or outer) side, 2 acyl side, 3 side chain; on linkers, the order of the positions; unused ones are H or OH. Bridge positions count the residues as written; N and C are the ends. Square brackets hold non-standard residues; d marks the D form. Peptide text beside a SMILES is read from it. X1 = O=C(CC1(S[*:2])CCCCC1)[*:1]
# How the values were obtained:
# [1] = target: T1, Vasopressin receptor (Rattus norvegicus) (UniProt P48974+P30560+Q00788); assay: Antivasopressor potency in terms of blood pressure response in rats anesthetized with urethane and pretreated with phenoxybenzamine; type: functional
# How it was run: (§1)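 Rats anesthetized with urethane, pretreated with phenoxybenzamine; blood pressure responses recorded. USP posterior pituitary reference standard as agonist, given intravenously with antagonist. ED (nmol/kg) is the antagonist dose at which 2x units of agonist match the response to x units without antagonist, log-interpolated from doses above and below. In vivo pA2 uses assumed distribution volume 67 mL/kg.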
# [2] = target: T1, Vasopressin receptor (Rattus norvegicus); assay: Antiantidiuretic potency in terms of measuring changes in urine flow in water-loaded rats under ethanol anesthesia; type: functional
# How it was run: (§2)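 Water-loaded rats under ethanol anesthesia; urine flow followed. USP posterior pituitary reference standard as agonist, all injections intravenous. Effective dose (nmol/kg) is the antagonist dose reducing the response to 2x units of agonist to that of x units alone, interpolated on a log scale between bracketing doses. pA2 = negative log of ED divided by assumed distribution volume 67 mL/kg.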
# Vasopressin receptor [3] = target: T2, Vasopressin receptor (Rattus norvegicus, UniProt P48974+P30560+Q00788); assay: Antivasopressor potency in terms of negative logarithm of the effective doses divided by the estimated volume of distribution; type: functional; how it was run: as §1
# Vasopressin receptor [4] = target: T2, Vasopressin receptor; assay: Antiantidiuretic potency in terms of negative logarithm of the effective doses divided by the estimated volume of distribution; type: functional, Urine; how it was run: as §2
Compound,pA2 (Vasopressin receptor [3]),pA2 (Vasopressin receptor [4]),ED [1] [nM/kg],ED [2] [nM/kg]
CC[C@H](C)[C@@H]1NC(=O)[C@H](Cc2ccccc2)NC(=O)[C@@H](Cc2ccccc2)NC(=O)CC2(CCCCC2)SSC[C@@H](C(=O)N2CCC[C@H]2C(=O)N[C@@H](CCCN=C(N)N)C(=O)NCCN)NC(=O)[C@H](CC(N)=O)NC1=O,7.89,8.11,0.88,0.55
CCOc1ccc(C[C@H]2NC(=O)CC3(CCCCC3)SSC[C@@H](C(=O)N3CCC[C@H]3C(=O)N[C@@H](CCCN=C(N)N)C(=O)NCC(N)=O)NC(=O)[C@H](CC(N)=O)NC(=O)[C@H]([C@@H](C)CC)NC(=O)[C@H](Cc3ccccc3)NC2=O)cc1,7.78,7.75,1.2,1.2
CCOc1ccc(C[C@@H]2NC(=O)CC3(CCCCC3)SSC[C@@H](C(=O)NCCNC(=O)[C@@H](N)CCCN=C(N)N)NC(=O)[C@H](CC(N)=O)NC(=O)[C@H](C(C)C)NC(=O)[C@H](Cc3ccccc3)NC2=O)cc1,7.97,6.39,,
CCOc1ccc(C[C@H]2NC(=O)CC3(CCCCC3)SSC[C@@H](C(=O)N[C@@H](CCCN=C(N)N)C(=O)NCC(=O)NCCNC(=O)[C@@H](N)CCCN=C(N)N)NC(=O)[C@H](CC(N)=O)NC(=O)[C@H](C(C)C)NC(=O)[C@H](Cc3ccccc3)NC2=O)cc1,7.96,7.87,,
CCOc1ccc(C[C@H]2NC(=O)CC3(CCCCC3)SSC[C@@H](C(=O)N3CCC[C@H]3C(=O)N[C@@H](CCCN=C(N)N)C(=O)NCCN)NC(=O)[C@H](CC(N)=O)NC(=O)[C@H]([C@@H](C)CC)NC(=O)[C@H](Cc3ccccc3)NC2=O)cc1,8.33,8,0.32,0.77
CCOc1ccc(C[C@H]2NC(=O)CC3(CCCCC3)SSC[C@@H](C(=O)NCCNC(=O)[C@H](CCCN=C(N)N)NC(=O)[C@@H](N)CCCN=C(N)N)NC(=O)[C@H](CC(N)=O)NC(=O)[C@H](C(C)C)NC(=O)[C@H](Cc3ccccc3)NC2=O)cc1,7.93,7.61,,
CC[C@H](C)[C@@H]1NC(=O)[C@H](Cc2ccccc2)NC(=O)[C@@H](Cc2ccccc2)NC(=O)CC2(CCCCC2)SSC[C@@H](C(=O)N2CCC[C@H]2C(=O)N[C@@H](CCCN=C(N)N)C(=O)NCC(N)=O)NC(=O)[C@H](CC(N)=O)NC1=O ([dF]FINCPRG-NH2; linker N-5 via X1),7.86,8.24,0.99,0.46
CCOc1ccc(C[C@H]2NC(=O)CC3(CCCCC3)SSC[C@@H](C(=O)N3CCC[C@H]3C(=O)N[C@@H](CCCN=C(N)N)C(=O)NCC(N)=O)NC(=O)[C@H](CC(N)=O)NC(=O)[C@H](C(C)C)NC(=O)[C@H](Cc3ccccc3)NC2=O)cc1 ([dY](Et)FVNCPRG-NH2; linker N-5 via X1),8.22,7.81,0.45,1.1
CC[C@H](C)[C@@H]1NC(=O)[C@H](Cc2ccccc2)NC(=O)[C@@H](Cc2ccccc2)NC(=O)CC2(CCCCC2)SSC[C@@H](C(=O)N2CCC[C@H]2C(=O)N[C@@H](CCCN=C(N)N)C(=O)NCC(=O)NCCN)NC(=O)[C@H](CC(N)=O)NC1=O,7.58,8.1,1.8,0.57

# Continued, in another order:
pA2 (Vasopressin receptor [3]),pA2 (Vasopressin receptor [4]),Compound,ED [1] [nM/kg],ED [2] [nM/kg]
7.95,7.64,CCOc1ccc(C[C@H]2NC(=O)CC3(CCCCC3)SSC[C@@H](C(=O)N3CCC[C@H]3C(=O)NCCN)NC(=O)[C@H](CC(N)=O)NC(=O)[C@H](C(C)C)NC(=O)[C@H](Cc3ccccc3)NC2=O)cc1,0.75,1.6
6.08,< 5.5,CC(C)C[C@H]1NC(=O)CC2(CCCCC2)SSC[C@@H](C(=O)NCCNC(=O)[C@@H](N)CCCN=C(N)N)NC(=O)[C@H](CC(N)=O)NC(=O)[C@H](C(C)C)NC(=O)[C@H](Cc2ccccc2)NC1=O,,
7.95,7.54,CCOc1ccc(C[C@H]2NC(=O)CC3(CCCCC3)SSC[C@@H](C(=O)NCCNC(=O)[C@@H](N)CCCN=C(N)N)NC(=O)[C@H](CC(N)=O)NC(=O)[C@H](C(C)C)NC(=O)[C@H](Cc3ccccc3)NC2=O)cc1,,
8.15,7.07,CCOc1ccc(C[C@H]2NC(=O)CC3(CCCCC3)SSC[C@@H](C(=O)NCCN)NC(=O)[C@H](CC(N)=O)NC(=O)[C@H](C(C)C)NC(=O)[C@H](Cc3ccccc3)NC2=O)cc1,,
7.92,7.76,CCOc1ccc(C[C@H]2NC(=O)CC3(CCCCC3)SSC[C@@H](C(=O)NCCNC(=O)[C@H](N)CCCCN)NC(=O)[C@H](CC(N)=O)NC(=O)[C@H](C(C)C)NC(=O)[C@H](Cc3ccccc3)NC2=O)cc1,,
7.61,6.59,CCOc1ccc(C[C@H]2NC(=O)CC3(CCCCC3)SSC[C@@H](C(=O)NCCNC(=O)CN)NC(=O)[C@H](CC(N)=O)NC(=O)[C@H](C(C)C)NC(=O)[C@H](Cc3ccccc3)NC2=O)cc1,,
8.08,7.78,CCOc1ccc(C[C@H]2NC(=O)CC3(CCCCC3)SSC[C@@H](C(=O)N3CCC[C@H]3C(=O)NCCNC(=O)[C@H](N)CCCCN)NC(=O)[C@H](CC(N)=O)NC(=O)[C@H](C(C)C)NC(=O)[C@H](Cc3ccccc3)NC2=O)cc1,,
7.8,7.55,CCOc1ccc(C[C@H]2NC(=O)CC3(CCCCC3)SSC[C@@H](C(=O)NCCNC(=O)[C@@H](N)CCCN)NC(=O)[C@H](CC(N)=O)NC(=O)[C@H](C(C)C)NC(=O)[C@H](Cc3ccccc3)NC2=O)cc1,,
8.05,8.03,CCOc1ccc(C[C@H]2NC(=O)CC3(CCCCC3)SSC[C@@H](C(=O)N[C@@H](CCCN=C(N)N)C(=O)NCC(=O)NCCN)NC(=O)[C@H](CC(N)=O)NC(=O)[C@H](C(C)C)NC(=O)[C@H](Cc3ccccc3)NC2=O)cc1,,
8.33,7.82,CCOc1ccc(C[C@H]2NC(=O)CC3(CCCCC3)SSC[C@@H](C(=O)N3CCC[C@H]3C(=O)N[C@@H](CCCN=C(N)N)C(=O)NCC(=O)NCCN)NC(=O)[C@H](CC(N)=O)NC(=O)[C@H](C(C)C)NC(=O)[C@H](Cc3ccccc3)NC2=O)cc1,0.32,1.2
8,7.79,CCOc1ccc(C[C@H]2NC(=O)CC3(CCCCC3)SSC[C@@H](C(=O)N3CCC[C@H]3C(=O)N[C@@H](CCCN=C(N)N)C(=O)NCCN)NC(=O)[C@H](CC(N)=O)NC(=O)[C@H](C(C)C)NC(=O)[C@H](Cc3ccccc3)NC2=O)cc1,0.69,1.1
8.15,7.92,CCOc1ccc(C[C@H]2NC(=O)CC3(CCCCC3)SSC[C@@H](C(=O)N3CCC[C@H]3C(=O)NCCNC(=O)[C@H](N)CCCN=C(N)N)NC(=O)[C@H](CC(N)=O)NC(=O)[C@H](C(C)C)NC(=O)[C@H](Cc3ccccc3)NC2=O)cc1,,
7.86,7.92,CCOc1ccc(C[C@H]2NC(=O)CC3(CCCCC3)SSC[C@@H](C(=O)N3CCC[C@H]3C(=O)NCCNC(=O)[C@H](N)CCCN)NC(=O)[C@H](CC(N)=O)NC(=O)[C@H](C(C)C)NC(=O)[C@H](Cc3ccccc3)NC2=O)cc1,,
8.15,7.95,CCOc1ccc(C[C@H]2NC(=O)CC3(CCCCC3)SSC[C@@H](C(=O)NCCNC(=O)[C@H](N)CCCN=C(N)N)NC(=O)[C@H](CC(N)=O)NC(=O)[C@H](C(C)C)NC(=O)[C@H](Cc3ccccc3)NC2=O)cc1,,
